Measured values of several laboratories.
Each line is one published result; the experiments were not run side by side.
Organism: Mycobacterium tuberculosis
Effect on: microbial growth

COc1ccc2cc1Oc1cc(ccc1OC)CCC(N[C@H]1CCCc3ccccc31)CCCC2 (stereo partly drawn)  MIC (broth dilution; H37RV): > 100 µg/mL
O=C1NN=C(N=Cc2ccccc2O)C1=NNn1c(-c2ccccc2)nc2ccccc2c1=O  MIC (resazurin; H37RV): 13.8 µM
CNC(=O)c1cc(Oc2ccc(NC(=O)Nc3ccc(Cl)c(C(F)(F)F)c3)cc2)ccn1  MIC (H37RV): 25 µM
O=C(NN1C(=O)CSC12CCCC2)c1[nH]c2ccc(Cl)cc2c1-c1ccccc1  MIC (ATCC27294 H37RV): 1000 µM
N=C(N)Cc1ccc(NC(=O)c2ccc(C(=O)Nc3ccc(CC(=N)N)cc3)cc2)cc1  MIC (H37RV; 7 days): 1 µg/mL
CCOC(=O)c1nnn(-c2cccc(NC(=O)Nc3ccc(Cl)c(Cl)c3)c2)c1C  MIC (ATCC27294 H37RV; 7 days): 16 µg/mL
COc1nc2ccc(Br)cc2cc1[C@@H](c1ccccc1)[C@@](O)(CCN(C)C)c1cccc2ccccc12  MIC (resazurin; H37RV; 7 days): 0.17 µM
C[C@@H]1CN(c2nc(=O)c3cc(C(F)(F)F)cc(C#N)c3s2)[C@@H](C)CN1CC1CCCCC1  MIC (resazurin; H37RV): > 2 µM
CC1(C)S[C@@H]2[C@H](NC(=O)[C@H](N)c3ccccc3)C(=O)N2[C@H]1C(=O)O  MIC (resazurin; H37RA; 14 days): 64 µg/mL
COC(=O)c1cc(-c2cccc(NC(=O)Nc3ccc(Cl)c(C(F)(F)F)c3)c2)on1  MIC (ATCC27294 H37RV; 7 days): > 64 µg/mL
CC1CCC2(CC1)SC(C)C(=O)N2NC(=O)c1[nH]c2ccc(Cl)cc2c1-c1ccccc1 (stereo not drawn)  MIC (ATCC27294 H37RV): 1000 µM
O=C1C(=NNc2nc(-c3ccccc3)cs2)C(N=Cc2ccc(Cl)cc2)=NN1c1ccccc1  MIC (resazurin; H37RV): 25 µg/mL
CC1CC(C)(C)CC2(C1)SC(C)C(=O)N2NC(=O)c1[nH]c2ccc(Cl)cc2c1-c1ccccc1 (stereo not drawn)  MIC (ATCC27294 H37RV): 1000 µM
Cc1ccc(C)n1-c1ccc(-c2nnc(-c3ccc(N(C)C)cc3)[nH]2)cc1  MIC (broth dilution; H37RV; 21 days): 16 µg/mL
C[C@H]1O[C@H](O[C@H]2CC[C@H](n3ccc(NC(=O)c4ccc(NC(=O)[C@@](C)(N)CO)cc4)nc3=O)O[C@@H]2C)[C@H](O)[C@@H](O)[C@@H]1N(C)C  MIC (H37RA): 0.8 µM
CC[C@@H](CO)NCCN[C@@H](CC)CO  MIC (resazurin; H37RA; 14 days): 1 µg/mL
COC(=O)c1cc(-c2cccc(NC(=S)Nc3ccc(Cl)cc3)c2)on1  MIC (ATCC27294 H37RV; 7 days): 1 µg/mL
Cc1ccc2nc(C)c(C(=O)NCc3ccc(S(F)(F)(F)(F)F)cc3)n2c1  MIC (H37RV; 5 days): 0.014 µM
NNC(=O)c1ccncc1  MIC (W4): 0.14 µM
CC1=NN(CNc2ccc(O)cc2)C(=O)C1=NNn1c(-c2ccccc2)nc2ccccc2c1=O  MIC (resazurin; H37RV): 53.5 µM
COc1nc2ccc(Br)cc2cc1[C@@H](c1ccccc1)[C@@](O)(CCN(C)C)c1cccc2ccccc12  MIC: 0.06 µg/mL
O=C(NC(=O)c1cc2c(F)cc(F)cc2[nH]1)c1cccc(Cl)c1  MIC (resazurin; H37RV): > 96 µM
O=C1C(=NNc2nc(-c3ccccc3)cs2)C(N=Cc2ccccc2)=NN1c1ccccc1  MIC (resazurin; H37RV; 5 days): 13.9 µM
Cc1cc(=O)[nH]n1C(=O)c1ccc(-n2c(C)ccc2C)cc1  MIC (broth dilution; H37RV; 21 days): 2 µg/mL
CO[C@H]1/C=C/O[C@@]2(C)Oc3c(C)c(O)c4c(O)c(c(/C=N/N5CCN(C)CC5)c(O)c4c3C2=O)NC(=O)/C(C)=C\C=C\[C@H](C)[C@H](O)[C@@H](C)[C@@H](O)[C@@H](C)[C@H](OC(C)=O)[C@@H]1C  MIC (ATCC27294 H37RV; 8 days): 0.06 µg/mL
CC(=O)O[C@H]1C[C@@]2(C)[C@@H](C[C@@H](O)[C@H]3[C@@]4(C)CC[C@@H](O)[C@@H](C)[C@@H]4CC[C@@]32C)/C1=C(\CCC=C(C)C)C(=O)O  MIC (resazurin; H37RA; 14 days): 4 µg/mL
COC(=O)c1cc(-c2cccc(NC(=O)Nc3ccc(F)c(F)c3)c2)on1  MIC (ATCC27294 H37RV; 7 days): 0.5 µg/mL
Cc1ccc(C)n1-c1ccc(-c2nnc(-c3ccc(Br)cc3)[nH]2)cc1  MIC (broth dilution; H37RV; 21 days): 2 µg/mL
O=C(Nc1cccc(-c2cc(C(=O)O)no2)c1)Nc1ccc(Cl)c(Cl)c1  MIC (ATCC27294 H37RV; 7 days): 64 µg/mL
Cc1ccn2c(C(=O)NCc3ccc(S(F)(F)(F)(F)F)cc3)c(C)nc2c1  MIC (H37RV; 5 days): 0.25 µM
CO[C@H]1/C=C/O[C@@]2(C)Oc3c(C)c(O)c4c(O)c(c(/C=N/N5CCN(C)CC5)c(O)c4c3C2=O)NC(=O)/C(C)=C\C=C\[C@H](C)[C@H](O)[C@@H](C)[C@@H](O)[C@@H](C)[C@H](OC(C)=O)[C@@H]1C  MIC (resazurin; H37RV; 7 days): 0.061 µM
CCCCCCC/C=C\[C@H](O)C#CC#C[C@@H](O)CC  MIC (resazurin; ATCC35801 ERDMAN; 7 days): 49.5 µg/mL
COC(=O)c1cc(-c2cccc(NC(=O)Nc3cc(Cl)ccc3Cl)c2)on1  MIC (ATCC27294 H37RV; 7 days): 2 µg/mL
CC(C)(C)C1CCC2(CC1)SCC(=O)N2NC(=O)c1[nH]c2ccc(Cl)cc2c1-c1ccccc1 (stereo not drawn)  MIC (ATCC27294 H37RV): 16 µM
O=C(CNS(=O)(=O)c1ccc([N+](=O)[O-])cc1[N+](=O)[O-])N1CCN(C(c2ccc(F)cc2)c2ccc(F)cc2)CC1  MIC (ATCC27294 H37RV): 25 µg/mL
Cc1c(Cc2ccccc2Cl)c(=O)n2c([nH]c3ccccc32)c1C#N  MIC (broth dilution; H37RV): > 128 µg/mL
Cc1ccn2c(C(=O)NCc3cccc(S(F)(F)(F)(F)F)c3)c(C)nc2c1  MIC (H37RV; 5 days): 0.65 µM
O=C1C(=NNc2nc(-c3ccccc3)cs2)C(N=Cc2ccc([N+](=O)[O-])cc2)=NN1c1ccccc1  MIC (resazurin; H37RV; 5 days): 50.5 µM
Cc1c(Cc2cccc(Cl)c2)c(=O)n2c([nH]c3ccccc32)c1C#N  MIC (broth dilution; H37RV): > 128 µg/mL
CCCC1CCC2(CC1)SC(C)C(=O)N2NC(=O)c1[nH]c2ccc(Cl)cc2c1-c1ccccc1 (stereo not drawn)  MIC (ATCC27294 H37RV): 1000 µM
[O-][n+]1ccccc1SSc1cccc[n+]1[O-]  MIC (resazurin): 0.23 µM
O=C(CNS(=O)(=O)c1ccc([N+](=O)[O-])cc1)N1CCN(C(c2ccc(F)cc2)c2ccc(F)cc2)CC1  MIC (ATCC27294 H37RV): 25 µg/mL
NNC(=O)c1ccncc1  MIC (resazurin; H37RA; 14 days): 0.05 µg/mL
[H]/N=C(/N)N[C@H]1[C@H](O)[C@@H](O)[C@H](O[C@@H]2O[C@@H](C)[C@](O)(C=O)[C@H]2O[C@@H]2O[C@@H](CO)[C@H](O)[C@@H](O)[C@@H]2NC)[C@@H](N/C(N)=N\[H])[C@@H]1O  MIC (H37RV; 5 days): 1.5 µM
O=[N+]([O-])c1cn2c(n1)OC[C@@H](OCc1ccc(N3CCCCC3)cc1)C2  MIC (H37RV): 0.4 to 0.8 µg/mL
C=C[C@@]1(C)CC[C@@H]2C(C)(C)c3cccc4[nH]c5c(c34)[C@@]2(O)[C@]1(C#N)[C@H]1O[C@H]1C5(C)C  MIC (H37RV): 11.3 µM
CO[C@H]1/C=C/O[C@@]2(C)Oc3c(C)c(O)c4c(O)c(c(/C=N/N5CCN(C)CC5)c(O)c4c3C2=O)NC(=O)/C(C)=C\C=C\[C@H](C)[C@H](O)[C@@H](C)[C@@H](O)[C@@H](C)[C@H](OC(C)=O)[C@@H]1C  MIC (ATCC27294 H37RV; 7 days): 0.03 µg/mL
COC1C(O)C(n2ccc(=O)[nH]c2=O)OC1C(OC1OC(C(=O)NC2CCCCNC2=O)=CC(O)C1O)C(N)=O (stereo not drawn)  MIC (resazurin; H37RV): 12.5 µg/mL
COC(=O)c1cc(-c2cccc(NC(=O)Nc3ccc(F)cc3)c2)on1  MIC (ATCC27294 H37RV; 7 days): 0.5 µg/mL
C[C@H]1COC2(CCN(c3nc(=O)c4cc(C(F)(F)F)cc([N+](=O)[O-])c4s3)CC2)O1  MIC (resazurin; H37RV): < 0.39 µM
O=C1C(=NNc2nc(-c3ccccc3)cs2)C(N=Cc2cccc(Cl)c2)=NN1c1ccccc1  MIC (resazurin; H37RV): 6.25 µg/mL
